Data on one compound can be found in ChEMBL document CHEMBL3526154, “Metabolism, pharmacokinetics, tissue distribution, and stability studies of the prodrug analog of an anti-hepatitis B virus dinucleoside phosphorothioate” (Drug Metab Dispos, 2012).

Holding throughout (assay type): ADME, organism-based
Conditions in all cases: in vivo; call rule not given here

Data set [1] can be described thus: Drug excretion in male Sprague-Dawley rat feces at 10 mg/kg, po administered as single dose measured at 1 to 4 hrs post-dose by liquid scintillation counting analysis. Also on record: dose 10 mg/kg, route oral. Summed up: (§1)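 Single [³⁵S]-prodrug dose to rats, i.v. tail-vein bolus (PEG 400/saline vehicle) or oral gavage (citric acid buffer pH 2.5), 5 ml/kg. Urine and feces collected ~1, 4 and 24 h postdose. Radioactivity counted by liquid scintillation and expressed as % of administered dose. Mean and S.D. from nine rats per sex.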

A further data set deals with Kidney. As to the kind of experiment: Drug uptake in Sprague-Dawley rat kidney at 10 mg/kg, po administered as single dose measured at 4 hrs post-dose by liquid scintillation counting analysis. On the set-up: dose 10 mg/kg, route oral. In outline:
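[35S]-labelled prodrug given once to rats, iv bolus via tail vein (25% PEG 400/75% saline) or oral gavage (0.05 M citric acid buffer, pH 2.5), 5 ml/kg. Rats euthanised at 1, 4 or 24 h. Liver, lung, kidney, heart, brain, spleen, tail and retro-orbital plasma were collected. Samples were homogenised and solubilised, and radioactivity was counted by liquid scintillation. Values are µg-equivalent/ml or g and % of dose.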

A short description of data set [2]: Drug excretion in male Sprague-Dawley rat urine at 10 mg/kg, iv administered as bolus dose measured at 0 to 1 hr post-dose by liquid scintillation counting analysis. On the set-up: dose 10 mg/kg, route intravenous. Summed up: as §1
Data set [3] can be described thus: Drug excretion in female Sprague-Dawley rat feces at 10 mg/kg, po administered as single dose measured at 0 to 1 hr post-dose by liquid scintillation counting analysis. Also on record: dose 10 mg/kg, route oral. Summed up: as §1

The structures appear in SMILES notation.

In the case of `CO[C@@H]1[C@H](OP(=O)(OC[C@H]2O[C@@H](n3cnc4c(N)ncnc43)C[C@@H]2O)[35S]COC(=O)OC(C)C)[C@@H](CO)O[C@H]1n1ccc(=O)[nH]c1=O` (some centres undefined), the Drug excretion in data set [1] came out at 0.01%; in data set [2] it was 22.83%; in data set [3], 0.02%. The Drug uptake entry in the data set on Kidney was “Active”.
